In ChEMBL document CHEMBL1949538, “Hybrids of privileged structures benzothiazoles and pyrrolo[2,1-c] [1,4]benzodiazepin-5-one, and diversity-oriented synthesis of benzothiazoles” (Eur J Med Chem, 2012):

What was measured:
Assay type in all cases: functional, cell-based
THP-1 = assay: Cytotoxicity against human THP1 cells after 2 days by MTT assay; settings: THP-1, 48 h
Procedure, shortened: (§1)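 Leukemia lines (HL-60, THP-1, U-937, Jurkat) grown in RPMI-1640, A-549 in DMEM, both with 10% heat-inactivated FCS at 37 °C, 5% CO2. Cells seeded at 2 × 10⁴/well, dosed after 24 h and read 2 days later. MTT (5 mg/mL stock) added for 4 h at 37 °C, formazan dissolved in DMSO, read at 570 nm. Five replicates; IC50 from linear regression.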

U-937 = assay: Cytotoxicity against human U937 cells after 2 days by MTT assay; settings: U-937, 48 h; procedure, shortened: as §1
Jurkat = assay: Cytotoxicity against human Jurkat cells after 2 days by MTT assay; settings: 48 h; procedure, shortened: as §1
HL-60 = assay: Cytotoxicity against human HL60 cells after 2 days by MTT assay; settings: HL-60, 48 h; procedure, shortened: as §1
A549 = assay: Cytotoxicity against human A549 cells after 2 days by MTT assay; settings: A549, 48 h; procedure, shortened: as §1

Which IC50 (THP-1) does the source give for O=C1c2ccc(-c3nc4ccccc4s3)cc2N=C[C@@H]2CCCN12 here?
The IC50 was 3.09 µM.

And the IC50 (U-937)?
The IC50 was 5.41 µM.

What about the IC50 (Jurkat) of the same compound?
Its IC50 is 9.43 µM.

What about the IC50 (HL-60) of the same compound?
Its IC50 is 7.27 µM.

With Cc1ccc(-c2nc3ccccc3s2)cc1N as the compound, how does the IC50 (THP-1) read?
The IC50 was > 50 µM.

And the IC50 (U-937)?
The IC50 was > 50 µM.

What about the IC50 (Jurkat) of the same compound?
The IC50 was > 50 µM.

What about the IC50 (HL-60) of the same compound?
Its IC50 is > 50 µM.

And the IC50 (A549)?
Its IC50 is > 50 µM.

What does the source list for COc1ccc2nc(-c3ccc(N)cc3)sc2c1?
IC50 (THP-1): > 50 µM; IC50 (U-937): > 50 µM; IC50 (Jurkat): > 50 µM; IC50 (HL-60): > 50 µM; IC50 (A549): > 50 µM

Which IC50 (THP-1) does the source give for COc1ccc2nc(-c3ccc(NC(=O)NCc4ccccc4)cc3)sc2c1 here?
The IC50 was > 50 µM.

And the IC50 (U-937)?
Its IC50 is > 50 µM.

What about the IC50 (Jurkat) of the same compound?
Its IC50 is > 50 µM.

And the IC50 (HL-60)?
Its IC50 is > 50 µM.

What about the IC50 (A549) of the same compound?
The IC50 was > 50 µM.

What does the source list for CC1(C)O[C@H]2O[C@H]([C@H]3COC(C)(C)O3)[C@H](OCc3ccc(-c4nc5ccc(F)cc5s4)cc3)[C@H]2O1?
IC50 (THP-1): > 50 µM; IC50 (U-937): > 50 µM; IC50 (Jurkat): > 50 µM; IC50 (HL-60): > 50 µM; IC50 (A549): > 50 µM

What does the source list for COc1ccc2nc(-c3ccc(C)c(N)c3)sc2c1?
IC50 (THP-1): > 50 µM; IC50 (U-937): > 50 µM; IC50 (Jurkat): > 50 µM; IC50 (HL-60): > 50 µM; IC50 (A549): > 50 µM

How did the IC50 (U-937) turn out when COc1cc([C@@H]2c3cc4c(cc3[C@@H](O[C@@H]3O[C@@H]5CO[C@@H](C)O[C@H]5[C@H](O)[C@H]3O)[C@H]3COC(=O)[C@H]23)OCO4)cc(OC)c1O [ETOPOSIDE] was run?
Its IC50 is 17.9 µM.

And the IC50 (Jurkat)?
The IC50 was 5.35 µM.

For CC1(C)O[C@H]2O[C@H]([C@H](O)CO)[C@H](OCc3ccc(-c4nc5ccc(F)cc5s4)cc3)[C@H]2O1, which IC50 (THP-1) is on record?
The IC50 was 3 µM.

And the IC50 (Jurkat)?
The IC50 was 3.2 µM.

And the IC50 (HL-60)?
The IC50 was 22.3 µM.

And the IC50 (A549)?
Its IC50 is 5.01 µM.

Which results are given for COc1ccc2nc(-c3ccc4c(c3)N=C[C@@H]3CCCN3C4=O)sc2c1?
IC50 (THP-1): 2.14 µM; IC50 (U-937): 6.03 µM; IC50 (Jurkat): 11.3 µM; IC50 (HL-60): 6.39 µM

How did the IC50 (THP-1) turn out when COc1cc2nc(-c3cccc(N)c3C)sc2c(OC)c1OC was run?
The IC50 was 3.56 µM.

And the IC50 (Jurkat)?
The IC50 was 9.75 µM.

And the IC50 (HL-60)?
Its IC50 is 5.63 µM.

And the IC50 (A549)?
Its IC50 is 4.56 µM.

What does the source list for CC[C@@]1(O)C(=O)OCc2c1cc1n(c2=O)Cc2cc3ccccc3nc2-1 [CAMPTOTHECIN]?
IC50 (THP-1): 0.071 µM; IC50 (U-937): 1.98 µM; IC50 (Jurkat): 0.026 µM; IC50 (HL-60): 0.6 µM; IC50 (A549): 0.008 µM

With Cc1ccc(-c2nc3ccc(F)cc3s2)cc1N as the compound, how does the IC50 (THP-1) read?
The IC50 was > 50 µM.

And the IC50 (U-937)?
Its IC50 is > 50 µM.

What about the IC50 (Jurkat) of the same compound?
The IC50 was > 50 µM.

And the IC50 (HL-60)?
Its IC50 is > 50 µM.

What about the IC50 (A549) of the same compound?
Its IC50 is > 50 µM.

For O=C1c2ccc(-c3nc4ccc(F)cc4s3)cc2N=C[C@@H]2CCCN12, which IC50 (THP-1) is on record?
Its IC50 is 0.49 µM.

What about the IC50 (U-937) of the same compound?
Its IC50 is 3.44 µM.

And the IC50 (Jurkat)?
Its IC50 is 6.58 µM.

What about the IC50 (HL-60) of the same compound?
Its IC50 is 4.13 µM.

Which IC50 (THP-1) does the source give for COc1ccc2nc(-c3ccc(NC(=O)C4CC4)cc3)sc2c1 here?
The IC50 was > 50 µM.

And the IC50 (U-937)?
The IC50 was > 50 µM.

What about the IC50 (Jurkat) of the same compound?
The IC50 was > 50 µM.

What about the IC50 (HL-60) of the same compound?
Its IC50 is > 50 µM.

And the IC50 (A549)?
The IC50 was > 50 µM.

What does the source list for COc1ccc2nc(-c3ccc(N=C(NC4CCCCC4)NC4CCCCC4)cc3)sc2c1?
IC50 (THP-1): 3.1 µM; IC50 (Jurkat): 2.23 µM; IC50 (HL-60): 7.15 µM; IC50 (A549): 3.23 µM
